Reference: ChEMBL document CHEMBL4145650, “Napabucasin and Related Heterocycle-Fused Naphthoquinones as STAT3 Inhibitors with Antiproliferative Activity against Cancer Cells” (J Nat Prod, 2018)
Activity calls are given as the source filed them. The rule behind the calls is not given here.

Assays:
[1] = test system: MDA-MB-231; experiment: Antiproliferative activity against human MDA-MB-231 cells measured after 48 hrs by MTT assay; assay type: functional, cell-based; settings: MDA-MB-231, 48 h
Method in brief: (§1)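 Cells kept in 10% FBS medium with penicillin/streptomycin/L-glutamine at 37 °C, 5% CO2 (MDA-MB-231 in DMEM, K562 in RPMI 1640). Viability read by MTT reduction to formazan after 48 h of exposure. IC50 obtained by nonlinear regression against vehicle control, given as mean ±SD of three independent experiments (n = 2 where footnoted).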

[2] = test system: K562; experiment: Antiproliferative activity against human K562 cells measured after 48 hrs by MTT assay; assay type: functional, cell-based; settings: K562, 48 h; method in brief: as §1
[3] = test system: MDA-MB-231; experiment: Induction of apoptosis in human MDA-MB-231 cells assessed as viable cells at 10 umol/L measured after 2 hrs by annexin-V-FITC/7-AAD staining based flow cytometric analysis (reference value: 97 to 98%); assay type: functional; settings: MDA-MB-231, 2 h, read-out: Activity
[4] = test system: MDA-MB-231; experiment: Induction of apoptosis in human MDA-MB-231 cells assessed as viable cells at 10 umol/L measured after 4 hrs by annexin-V-FITC/7-AAD staining based flow cytometric analysis (reference value: 97 to 98%); assay type: functional; settings: MDA-MB-231, 4 h, read-out: Activity
[5] = test system: MDA-MB-231; experiment: Induction of apoptosis in human MDA-MB-231 cells assessed as viable cells at 10 umol/L measured after 6 hrs by annexin-V-FITC/7-AAD staining based flow cytometric analysis (reference value: 97 to 98%); assay type: functional; settings: MDA-MB-231, 6 h, read-out: Activity
[6] = test system: MDA-MB-231; experiment: Induction of apoptosis in human MDA-MB-231 cells assessed as viable cells at 10 umol/L measured after 8 hrs by annexin-V-FITC/7-AAD staining based flow cytometric analysis (reference value: 97 to 98%); assay type: functional; settings: MDA-MB-231, 8 h, read-out: Activity
[7] = test system: MDA-MB-231; experiment: Induction of apoptosis in human MDA-MB-231 cells assessed as viable cells at 10 umol/L measured after 24 hrs by annexin-V-FITC/7-AAD staining based flow cytometric analysis (reference value: 97 to 98%); assay type: functional; settings: MDA-MB-231, 24 h, read-out: Activity
[8] = test system: MDA-MB-231; experiment: Induction of apoptosis in human MDA-MB-231 cells assessed as early apoptotic cells at 10 umol/L measured after 6 hrs by annexin-V-FITC/7-AAD staining based flow cytometric analysis relative to control; assay type: functional
[9] = test system: MDA-MB-231; experiment: Induction of apoptosis in human MDA-MB-231 cells assessed as early apoptotic cells at 10 umol/L measured after 8 hrs by annexin-V-FITC/7-AAD staining based flow cytometric analysis relative to control; assay type: functional
[10] = test system: MDA-MB-231; experiment: Induction of apoptosis in human MDA-MB-231 cells assessed as early apoptotic cells at 10 umol/L measured after 24 hrs by annexin-V-FITC/7-AAD staining based flow cytometric analysis relative to control; assay type: functional
[11] = test system: MDA-MB-231; experiment: Induction of apoptosis in human MDA-MB-231 cells assessed as late apoptotic cells at 10 umol/L measured after 6 hrs by annexin-V-FITC/7-AAD staining based flow cytometric analysis relative to control; assay type: functional
[12] = test system: MDA-MB-231; experiment: Induction of apoptosis in human MDA-MB-231 cells assessed as late apoptotic cells at 10 umol/L measured after 8 hrs by annexin-V-FITC/7-AAD staining based flow cytometric analysis relative to control; assay type: functional
[13] = test system: MDA-MB-231; experiment: Induction of apoptosis in human MDA-MB-231 cells assessed as late apoptotic cells at 10 umol/L measured after 24 hrs by annexin-V-FITC/7-AAD staining based flow cytometric analysis relative to control; assay type: functional
[14] = test system: MDA-MB-231; experiment: Cell cycle arrest in human MDA-MB-231 cells assessed as accumulation at sub-G0 phase at 1 uM measured after 24 hrs by propidium iodide staining based flow cytometry (reference value: 3%); assay type: functional
[15] = test system: MDA-MB-231; experiment: Cell cycle arrest in human MDA-MB-231 cells assessed as accumulation at G1 phase at 1 uM measured after 24 hrs by propidium iodide staining based flow cytometry (reference value: 62%); assay type: functional
[16] = test system: MDA-MB-231; experiment: Cell cycle arrest in human MDA-MB-231 cells assessed as accumulation at S phase at 1 uM measured after 24 hrs by propidium iodide staining based flow cytometry (reference value: 12%); assay type: functional
[17] = test system: MDA-MB-231; experiment: Cell cycle arrest in human MDA-MB-231 cells assessed as accumulation at G2 phase at 1 uM measured after 24 hrs by propidium iodide staining based flow cytometry (reference value: 23%); assay type: functional
[18] = test system: MDA-MB-231; experiment: Cell cycle arrest in human MDA-MB-231 cells assessed as accumulation at sub-G0 phase at 3 uM measured after 24 hrs by propidium iodide staining based flow cytometry (reference value: 3%); assay type: functional
[19] = test system: MDA-MB-231; experiment: Cell cycle arrest in human MDA-MB-231 cells assessed as accumulation at G1 phase at 3 uM measured after 24 hrs by propidium iodide staining based flow cytometry (reference value: 62%); assay type: functional
[20] = test system: MDA-MB-231; experiment: Cell cycle arrest in human MDA-MB-231 cells assessed as accumulation at S phase at 3 uM measured after 24 hrs by propidium iodide staining based flow cytometry (reference value: 12%); assay type: functional
[21] = test system: MDA-MB-231; experiment: Cell cycle arrest in human MDA-MB-231 cells assessed as accumulation at G2 phase at 3 uM measured after 24 hrs by propidium iodide staining based flow cytometry (reference value: 23%); assay type: functional
[22] = test system: MDA-MB-231; experiment: Cell cycle arrest in human MDA-MB-231 cells assessed as accumulation at sub-G0 phase at 10 uM measured after 24 hrs by propidium iodide staining based flow cytometry (reference value: 3%); assay type: functional
[23] = test system: MDA-MB-231; experiment: Cell cycle arrest in human MDA-MB-231 cells assessed as accumulation at G1 phase at 10 uM measured after 24 hrs by propidium iodide staining based flow cytometry (reference value: 62%); assay type: functional
[24] = test system: MDA-MB-231; experiment: Cell cycle arrest in human MDA-MB-231 cells assessed as accumulation at S phase at 10 uM measured after 24 hrs by propidium iodide staining based flow cytometry (reference value: 12%); assay type: functional
[25] = test system: MDA-MB-231; experiment: Cell cycle arrest in human MDA-MB-231 cells assessed as accumulation at G2 phase at 10 uM measured after 24 hrs by propidium iodide staining based flow cytometry (reference value: 23%); assay type: functional
[26] = test system: MDA-MB-231; experiment: Cell cycle arrest in human MDA-MB-231 cells assessed as accumulation at sub-G0 phase at 30 uM measured after 24 hrs by propidium iodide staining based flow cytometry (reference value: 3%); assay type: functional
[27] = test system: MDA-MB-231; experiment: Cell cycle arrest in human MDA-MB-231 cells assessed as accumulation at G1 phase at 30 uM measured after 24 hrs by propidium iodide staining based flow cytometry (reference value: 62%); assay type: functional
[28] = test system: MDA-MB-231; experiment: Cell cycle arrest in human MDA-MB-231 cells assessed as accumulation at S phase at 30 uM measured after 24 hrs by propidium iodide staining based flow cytometry (reference value: 12%); assay type: functional
[29] = test system: MDA-MB-231; experiment: Cell cycle arrest in human MDA-MB-231 cells assessed as accumulation at G2 phase at 30 uM measured after 24 hrs by propidium iodide staining based flow cytometry (reference value: 23%); assay type: functional
[30] = test system: MDA-MB-231; experiment: Induction of superoxide generation in human MDA-MB-231 cells at 5 umol/L measured after 24 hrs by DHE staining based flow cytometry; assay type: functional, cell-based
Method in brief: (§2)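 Cells were treated with compound at 5 μmol/L or DMSO for 24 h, with or without dicoumarol preincubation (5 μmol/L, 30 min), then stained with DHE for 30 min. 2-OH-DHE fluorescence was read by flow cytometry and expressed relative to vehicle control. At least three independent measurements.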

[31] = test system: MDA-MB-231; experiment: Induction of superoxide generation in human MDA-MB-231 cells at 5 umol/L measured after 24 hrs in presence of NQO1 inhibitor dicoumarol by DHE staining based flow cytometry; assay type: functional, cell-based; method in brief: as §2
[32] = test system: K562; experiment: Induction of superoxide generation in human K562 cells at 5 umol/L measured after 24 hrs by DHE staining based flow cytometry; assay type: functional, cell-based; method in brief: as §2
[33] = test system: K562; experiment: Induction of superoxide generation in human K562 cells at 5 umol/L measured after 24 hrs in presence of NQO1 inhibitor dicoumarol by DHE staining based flow cytometry; assay type: functional, cell-based; method in brief: as §2
[34] = target: T1, Signal transducer and activator of transcription 3 (Homo sapiens, UniProt P40763); experiment: Inhibition of STAT3 phosphorylation at Y705 in human MDA-MB-231 cells after 4 hrs by HTRF assay; assay type: cell-based
T1 sequence (P40763 whole entry): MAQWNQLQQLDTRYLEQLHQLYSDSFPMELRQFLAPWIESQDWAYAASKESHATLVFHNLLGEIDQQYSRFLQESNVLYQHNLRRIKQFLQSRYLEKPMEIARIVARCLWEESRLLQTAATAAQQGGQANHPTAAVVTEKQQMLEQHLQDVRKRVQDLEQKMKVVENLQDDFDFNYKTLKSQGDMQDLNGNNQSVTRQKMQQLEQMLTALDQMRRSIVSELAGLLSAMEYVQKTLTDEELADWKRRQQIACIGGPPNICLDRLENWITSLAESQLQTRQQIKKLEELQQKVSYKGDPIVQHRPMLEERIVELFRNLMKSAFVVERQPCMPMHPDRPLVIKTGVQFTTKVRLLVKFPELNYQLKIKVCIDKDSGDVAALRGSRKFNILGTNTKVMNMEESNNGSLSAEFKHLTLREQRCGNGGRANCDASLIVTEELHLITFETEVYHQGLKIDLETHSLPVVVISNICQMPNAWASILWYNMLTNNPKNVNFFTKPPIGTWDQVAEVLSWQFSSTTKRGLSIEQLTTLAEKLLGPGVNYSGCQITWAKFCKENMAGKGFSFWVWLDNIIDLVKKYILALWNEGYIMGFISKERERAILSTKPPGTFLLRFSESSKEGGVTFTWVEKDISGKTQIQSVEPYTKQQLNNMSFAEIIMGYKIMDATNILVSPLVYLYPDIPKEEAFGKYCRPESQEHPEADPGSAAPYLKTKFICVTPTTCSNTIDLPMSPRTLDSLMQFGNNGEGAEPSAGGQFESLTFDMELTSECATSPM
Method in brief: (§3)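 MDA-MB-231 cells (10^5/well) were left to adhere overnight, serum-starved for 4 h in DMEM, then treated with 0.1–30 μmol/L compound (0.5% final DMSO) for 4 h at 37 °C. Lysates were incubated 24 h at room temperature with Eu-cryptate/d2 antibody pairs for phospho-STAT3 (Y705) or total STAT3. The 665/620 nm HTRF ratio was taken and phospho/total normalized. EC50 was obtained by nonlinear regression.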

[35] = test system: MDA-MB-231; experiment: Effect on total STAT3 level in human MDA-MB-231 cells at 0.1 to 30 umol/L after 4 hrs by HTRF assay; assay type: cell-based; settings: mda-mb-231, 4 h; method in brief: as §3
[36] = target: T1, Signal transducer and activator of transcription 3; experiment: Inhibition of STAT3 phosphorylation at Y705 in human MDA-MB-231 cells assessed as reduction in ratio of phosphorylated STAT3 to total STAT3 level after 4 hrs by HTRF assay; assay type: cell-based; method in brief: as §3
[37] = target: T1, Signal transducer and activator of transcription 3; experiment: Binding affinity to STAT3 in human MDA-MB-231 cells at 100 uM measured after 1 hr by DARTS-Western blot analysis; assay type: cell-based
Method in brief: (§4)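 A nondenaturing lysate of MDA-MB-231 cells (M-PER with protease and phosphatase inhibitors) was incubated with compound at 100 μmol/L or DMSO for 1 h at room temperature in the dark. TNC buffer pH 8.0 was added, then thermolysin (1:3000 of protein) for 30 min at room temperature; undigested controls were kept. Run on SDS-PAGE with 10 μg protein per lane, then Western blot with anti-STAT3.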

[38] = target: T1, Signal transducer and activator of transcription 3; experiment: Binding affinity to STAT3 in human MDA-MB-231 cells at 100 uM treated for 1 hr followed by thermolysin addition measured after 30 mins by DARTS-Western blot analysis; assay type: cell-based; method in brief: as §4

IC50 [1] | IC50 [2] | SMILES | viability at 10 µM [3] | viability at 10 µM [4] | viability at 10 µM [5] | viability at 10 µM [6] | viability at 10 µM [7] | Activity [10] | Activity [13] | Activity [14] | Activity [15] | Activity [16] | Activity [17] | Activity [18] | Activity [19] | Activity [20] | Activity [21] | Activity [22] | Activity [23] | Activity [24] | also measured
4300 nM | 1600 nM | CC1(C)CCC2=C(O1)c1ccccc1C(=O)C2=O [LAPACHONE] | 97% | 93% | 90% | 86% | 38% | 15% | 48% | 4% | 62% | 14% | 20% | 3% | 63% | 14% | 21% | 3% | 53% | 18% | Activity [8]: 4%; Activity [9]: 7%; Activity [11]: 7%; Activity [12]: 8%; Activity [25]: 27%; Activity [26]: 3%; Activity [27]: 57%; Activity [28]: 16%; Activity [29]: 24%; Activity [30]: inactive; Activity [31]: inactive; Activity [32]: inactive; Activity [33]: inactive
2100 nM | 1000 nM | CC(=O)c1cc2c(o1)C(=O)c1ccccc1C2=O [NAPABUCASIN] | 97% | 97% | 96% | 94% | 62% | 20% | 19% | 5% | 60% | 13% | 22% | 5% | 56% | 15% | 25% | 4% | 56% | 14% | Activity [25]: 26%; Activity [26]: 3%; Activity [27]: 56%; Activity [28]: 15%; Activity [29]: 26%; Activity [30]: Active; Activity [31]: Active; Activity [33]: inactive; EC50 [34]: 2000 nM; Activity [35]: Non-Toxic; EC50 [36]: 1900 nM; Activity [37]: inactive; Activity [38]: Active

SMILES | IC50 [1] | IC50 [2] | viability at 10 µM [3] | viability at 10 µM [4] | viability at 10 µM [5] | viability at 10 µM [6] | viability at 10 µM [7] | Activity [10] | Activity [13] | Activity [14] | Activity [15] | Activity [16] | Activity [17] | Activity [18] | Activity [19] | Activity [20] | Activity [21] | Activity [22] | Activity [23] | Activity [24] | also measured
CC(C)=CCC1=C(O)C(=O)c2ccccc2C1=O [LAPACHOL] | > 10000 nM | > 10000 nM | – | – | – | – | – | – | – | – | – | – | – | – | – | – | – | – | – | – | –
